According to ChEMBL document CHEMBL1148082, “Cucurbitacins, cell adhesion inhibitors from Conobea scoparioides” (J Nat Prod, 1994):
The source made the active and inactive calls. The calls are words filed in the database; no cut-off is given here.

What was measured:
Homo sapiens [1] = organism: Homo sapiens; assay: Inhibition of actin polymerization in fMLP-stimulated human neutrophils assessed as positive fluorescence signal at 10 uM
Method in brief: (§1)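 Human peripheral blood neutrophils were preincubated with compound for 45 min at 37° in PBS with Ca²⁺/Mg²⁺ and 10% fetal calf serum. They were then stimulated with fMLP (1 × 10⁻⁸ M final) for 1 min at 37°. Cells were fixed and permeabilized for at least 30 min at room temperature in 3% paraformaldehyde with lysophosphatidylcholine (12.5 µg/ml), pH 7.6. They were then stained with NBD-phalloidin for 15 min at 37° and analysed by flow cytometry (ex 488, em 530 nm). The value is the percent of cells with fluorescence above background.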

Homo sapiens [2] = organism: Homo sapiens; assay: Inhibition of actin polymerization in fMLP-stimulated human neutrophils assessed as positive fluorescence signal at 1 uM; method in brief: as §1
JY [3] = assay: Cytotoxicity against human JY cells assessed as inhibition of thymidine uptake at 3.3 uM by scintillation counting; type: functional
Method in brief: (§2)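 PKH26-stained JY cells were held at 37° with compound (0.3, 1.0, 3.3 or 50 μM) for 24 h and pulsed with tritiated thymidine during the last 5 h. Uptake was counted by scintillation and expressed as % inhibition.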

Homo sapiens [4] = organism: Homo sapiens; assay: Inhibition of actin polymerization in fMLP-stimulated human neutrophils assessed as positive fluorescence signal at 0.33 uM; method in brief: as §1
Homo sapiens [5] = organism: Homo sapiens; assay: Inhibition of actin polymerization in fMLP-stimulated human neutrophils assessed as positive fluorescence signal at 3.3 uM; method in brief: as §1
JY [6] = assay: Cytotoxicity against human JY cells assessed as inhibition of thymidine uptake at 1 uM by scintillation counting; type: functional; method in brief: as §2
JY [7] = assay: Cytotoxicity against human JY cells assessed as inhibition of thymidine uptake at 0.3 uM by scintillation counting; type: functional; method in brief: as §2
JY [8] = assay: Cytotoxicity against human JY cells assessed as inhibition of thymidine uptake up to 5 hrs; type: functional, cell-based
Method in brief: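 Proliferation assay in PKH26-stained JY cells exposed to test compounds at 37° for 5 h, with a tritiated thymidine pulse over the final 5 h. Thymidine uptake was quantitated by scintillation counting.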

[9] = molecular target: Protein kinase C (PKC) (Homo sapiens) (UniProt O94806+P41743+P17252+P05129+Q05655+P05771+Q05513+Q02156+P24723+Q15139+Q04759); assay: Inhibition of PKC in human JY cells; type: cell-based
JY [10] = assay: Cytotoxicity against human JY cells after 48 hrs by MTT assay; type: functional, cell-based
Method in brief: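 PKH26-stained JY cells incubated at 37° with test compounds for 48 h. MTT added for the last 4 h. Cells and formazan crystals were solubilized, and colour was read on an ELISA plate reader.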

JY [11] = assay: Cytotoxicity against human JY cells up to 45 mins; type: functional, cell-based
Method in brief: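 Washout format: stained JY cells were treated with compounds for 45 min, matching the adhesion assay length, then washed extensively. Cells were then either incubated 24 h with a tritiated thymidine pulse in the last 5 h and scintillation counting, or run in the 48-h MTT assay.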

JY [12] = assay: Effect on cell activation in human JY cells assessed as inhibition of Ca2+ flux; type: functional, cell-based
JY [13] = assay: Cytotoxicity against human JY cells assessed as inhibition of thymidine uptake at 50 uM by scintillation counting; type: functional; method in brief: as §2

Compound	inhibition (Homo sapiens [1])	inhibition (Homo sapiens [2])	inhibition at 3.3 µM (JY [3])	inhibition (Homo sapiens [4])	inhibition (Homo sapiens [5])	inhibition at 1 µM (JY [6])	inhibition at 0.3 µM (JY [7])	Activity (JY [8])	Activity [9]	Activity (JY [10])	Activity (JY [11])	Activity (JY [12])	inhibition at 50 µM (JY [13])
C=C1[C@@H](C)[C@H]2[C@H](Cc3ccccc3)NC(=O)[C@]23OC(=O)/C=C/[C@H](O)CCC[C@@H](C)C/C=C/[C@H]3[C@@H]1O	4.2%	45.5%	–	–	–	–	–	–	–	–	–	–	–
CC(=O)OC(C)(C)/C=C/C(=O)[C@](C)(O)[C@H]1[C@H](O)C[C@@]2(C)[C@@H]3CC=C4[C@H](C[C@H](O)C(=O)C4(C)C)[C@]3(C)C(=O)C[C@]12C [CUCURBITACIN B]	–	19.5%	71%	29.8%	9.6%	63%	39%	–	–	–	–	–	–
CC(C)(O)/C=C/C(=O)[C@](C)(O)[C@H]1[C@H](O)C[C@@]2(C)[C@@H]3CC=C4[C@@H](C[C@H](O)C(=O)C4(C)C)[C@]3(C)C(=O)C[C@]12C [CUCURBITACIN D]	–	64.6%	58%	75.2%	24.3%	45%	12%	–	–	–	–	–	–
CC(=O)OC(C)(C)/C=C/C(=O)[C@](C)(O)[C@H]1[C@H](O)C[C@@]2(C)[C@@H]3CC=C4[C@@H](C=C(O)C(=O)C4(C)C)[C@]3(C)C(=O)C[C@]12C [CUCURBITACIN E]	–	24.7%	68%	21.5%	3.8%	60%	19%	inactive	inactive	Active	Toxic	inactive	–
CC(C)(O)/C=C/C(=O)[C@](C)(O)[C@H]1[C@H](O)C[C@@]2(C)[C@@H]3CC=C4[C@@H](C=C(O)C(=O)C4(C)C)[C@]3(C)C(=O)C[C@]12C [CUCURBITACIN I]	–	15.3%	58%	60.5%	20.5%	63%	34%	–	inactive	–	–	inactive	–
CC(C)(O)CCC(=O)[C@@](C)(O)C1[C@H](O)C[C@@]2(C)[C@@H]3CC=C4C(C=C(O)C(=O)C4(C)C)[C@]3(C)C(=O)C[C@]12C (stereo partly specified) [CUCURBITACIN L]	–	79.2%	–	86.2%	77.7%	–	–	–	–	–	–	–	69%
CC(C)(O)CCC(=O)[C@](C)(O)[C@H]1[C@H](O)C[C@@]2(C)[C@@H]3CC=C4[C@@H](C[C@H](O)C(=O)C4(C)C)[C@]3(C)C(=O)C[C@]12C [CUCURBITACIN R]	–	82.8%	7%	79.2%	86%	22%	20%	–	inactive	–	–	inactive	74%
